How the values were obtained:
Acetylcholinesterase [1] = molecular target: T1, Acetylcholinesterase (Bos taurus, UniProt P23795); test: Inhibitory activity towards beef erythrocytes acetylcholinesterase
T1 sequence (P23795 whole entry): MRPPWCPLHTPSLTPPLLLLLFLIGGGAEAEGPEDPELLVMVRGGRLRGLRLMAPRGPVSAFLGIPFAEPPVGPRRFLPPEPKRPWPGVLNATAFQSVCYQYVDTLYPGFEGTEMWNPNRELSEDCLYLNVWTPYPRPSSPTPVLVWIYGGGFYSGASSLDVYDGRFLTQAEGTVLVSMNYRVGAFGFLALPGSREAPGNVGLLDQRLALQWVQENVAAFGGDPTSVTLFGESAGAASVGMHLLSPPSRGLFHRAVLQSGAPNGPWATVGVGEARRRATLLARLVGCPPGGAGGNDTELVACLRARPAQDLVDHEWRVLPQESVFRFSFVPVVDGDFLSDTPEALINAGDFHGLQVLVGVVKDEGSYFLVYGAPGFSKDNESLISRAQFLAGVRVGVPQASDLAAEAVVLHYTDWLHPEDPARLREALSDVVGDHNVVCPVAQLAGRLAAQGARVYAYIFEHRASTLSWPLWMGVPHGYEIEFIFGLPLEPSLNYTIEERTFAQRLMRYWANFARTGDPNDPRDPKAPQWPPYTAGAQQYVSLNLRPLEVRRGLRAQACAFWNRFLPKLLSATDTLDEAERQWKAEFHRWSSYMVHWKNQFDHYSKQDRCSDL

Acetylcholinesterase [2] = molecular target: T1, Acetylcholinesterase; test: Inhibitory activity towards calf serum acetylcholinesterase
Outline: (§1)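 Modified Rappaport assay following acetylcholine chloride hydrolysis to acetic acid, with m-nitrophenol indicator in phosphate buffer at pH 7.8 and NaCl. The compound is added in DMSO, and the reaction is started with serum (human, mouse or calf). A420 is read at 25 °C at 0 and 5 min. Final inhibitor is 0.1, 0.5, 1, 5, 10, 30 and 50 µM. IC50 is interpolated from ΔE plots in the pseudolinear region.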

Acetylcholinesterase [3] = molecular target: Acetylcholinesterase (Electrophorus electricus, UniProt O42275); test: Inhibitory activity towards Electrophorus electricus acetylcholinesterase
Cholinesterase [4] = molecular target: Cholinesterase (Homo sapiens, UniProt P06276); test: Inhibitory activity towards human butyrylcholinesterase; outline: as §1
Cholinesterase [5] = molecular target: Cholinesterase (Mus musculus, UniProt Q03311); test: Inhibitory activity towards mouse butyrylcholinesterase; outline: as §1
L1210 = test: Antitumor activity tested in L1210 cells; type: functional, cell-based; settings: Mus musculus
CCRF-CEM = test: Anti-HIV-1 activity tested in human lymphocytic CEM cells; type: functional, cell-based

Chain of Cholinesterase (Homo sapiens, UniProt P06276) (P06276 whole entry): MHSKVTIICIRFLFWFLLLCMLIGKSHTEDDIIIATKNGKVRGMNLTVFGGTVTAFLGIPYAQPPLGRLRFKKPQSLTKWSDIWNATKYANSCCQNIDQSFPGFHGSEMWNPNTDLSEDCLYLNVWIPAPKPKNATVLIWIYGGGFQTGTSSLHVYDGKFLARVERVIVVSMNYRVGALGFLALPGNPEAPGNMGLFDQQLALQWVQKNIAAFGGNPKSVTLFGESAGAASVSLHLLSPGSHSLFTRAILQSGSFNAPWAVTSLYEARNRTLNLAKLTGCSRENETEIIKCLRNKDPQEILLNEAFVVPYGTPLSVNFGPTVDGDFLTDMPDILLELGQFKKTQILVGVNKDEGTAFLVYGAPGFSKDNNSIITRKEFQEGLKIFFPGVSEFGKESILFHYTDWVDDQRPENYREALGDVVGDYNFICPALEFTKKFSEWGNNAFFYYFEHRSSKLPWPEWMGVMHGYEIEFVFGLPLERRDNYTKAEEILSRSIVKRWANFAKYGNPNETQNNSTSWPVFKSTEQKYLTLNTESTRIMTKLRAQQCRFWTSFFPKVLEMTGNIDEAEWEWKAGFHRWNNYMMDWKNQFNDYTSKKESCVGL
Chain of Acetylcholinesterase (Electrophorus electricus, UniProt O42275) (O42275 whole entry): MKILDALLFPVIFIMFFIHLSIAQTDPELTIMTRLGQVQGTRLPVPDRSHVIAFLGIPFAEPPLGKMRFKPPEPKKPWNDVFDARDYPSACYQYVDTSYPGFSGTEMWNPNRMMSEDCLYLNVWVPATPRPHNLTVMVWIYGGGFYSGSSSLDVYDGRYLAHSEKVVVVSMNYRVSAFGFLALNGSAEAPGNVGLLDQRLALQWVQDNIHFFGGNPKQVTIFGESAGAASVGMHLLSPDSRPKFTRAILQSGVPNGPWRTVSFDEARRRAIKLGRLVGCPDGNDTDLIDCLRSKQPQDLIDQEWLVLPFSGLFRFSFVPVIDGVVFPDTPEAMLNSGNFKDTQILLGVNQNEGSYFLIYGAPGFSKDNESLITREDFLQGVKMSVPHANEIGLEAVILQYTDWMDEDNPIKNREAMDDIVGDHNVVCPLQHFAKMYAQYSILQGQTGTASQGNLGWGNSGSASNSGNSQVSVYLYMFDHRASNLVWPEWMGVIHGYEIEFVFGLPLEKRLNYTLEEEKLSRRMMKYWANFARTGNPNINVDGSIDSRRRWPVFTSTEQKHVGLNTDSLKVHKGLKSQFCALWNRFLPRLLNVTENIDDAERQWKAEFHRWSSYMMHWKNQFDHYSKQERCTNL
Chain of Cholinesterase (Mus musculus, UniProt Q03311) (Q03311 whole entry): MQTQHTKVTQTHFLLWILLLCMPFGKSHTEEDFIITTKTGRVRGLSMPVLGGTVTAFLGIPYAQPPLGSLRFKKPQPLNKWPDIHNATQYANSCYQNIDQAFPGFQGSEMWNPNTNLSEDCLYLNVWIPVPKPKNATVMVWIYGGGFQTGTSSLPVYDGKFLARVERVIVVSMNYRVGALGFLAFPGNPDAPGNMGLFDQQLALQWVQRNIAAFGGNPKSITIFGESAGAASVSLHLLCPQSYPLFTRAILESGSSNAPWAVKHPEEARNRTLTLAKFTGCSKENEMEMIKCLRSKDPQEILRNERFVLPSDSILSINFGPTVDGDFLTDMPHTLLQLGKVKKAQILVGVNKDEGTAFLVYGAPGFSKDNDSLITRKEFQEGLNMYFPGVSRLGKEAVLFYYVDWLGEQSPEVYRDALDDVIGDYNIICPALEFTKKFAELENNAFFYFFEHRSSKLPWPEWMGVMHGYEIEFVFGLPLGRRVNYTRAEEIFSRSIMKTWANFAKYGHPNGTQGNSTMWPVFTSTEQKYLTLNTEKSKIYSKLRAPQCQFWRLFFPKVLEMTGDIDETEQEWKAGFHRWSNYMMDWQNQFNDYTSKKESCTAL

Row | Structure (SMILES) | IC50 (Acetylcholinesterase [1]) [µM] | IC50 (Acetylcholinesterase [2]) [µM] | IC50 (Acetylcholinesterase [3]) [µM] | IC50 (Cholinesterase [4]) [µM] | IC50 (Cholinesterase [5]) [µM] | EC50 (L1210) [µM] | EC50 (CCRF-CEM) [µM] | IC50 (L1210) [µM]
1 | Cc1cccc2c1OP(=O)(OC[C@@H]1C[C@H](F)[C@H](n3cnc4c(N)ncnc43)O1)OC2 (some centres not stated) | > 50 | > 50 | > 50 | 5 | > 50 |  |  | 
2 | Cc1cccc2c1O[P@@](=O)(OC[C@H]1O[C@@H](n3cc(F)c(=O)[nH]c3=O)C[C@@H]1O)OC2 |  |  | > 50 |  |  | 0.04 |  | 
3 | Cc1cn([C@H]2C=C[C@@H](CO[P@@]3(=O)OCc4cccc(C(C)(C)C)c4O3)O2)c(=O)[nH]c1=O |  |  | > 50 | > 50 |  |  | 0.13 | 
4 | Cc1cccc2c1OP(=O)(OC[C@@H]1C[C@@H](F)[C@H](n3cnc4c(N)ncnc43)O1)OC2 (some centres not stated) |  |  | > 50 | 1.1 |  |  |  | 
5 | O=C1NC(=O)N([C@H]2C[C@H](O)[C@@H](COP3(=O)OCc4cccc(-c5ccccc5)c4O3)O2)C[C@H]1/C=C/Br (some centres not stated) |  |  | > 50 | > 50 |  |  |  | 
6 | Cc1cccc2c1O[P@@](=O)(OC[C@H](CO)OCn1cnc3c(O)nc(N)nc31)OC2 |  |  | > 50 | 23 |  |  |  | 
7 | O=C1NC(=O)N([C@H]2C[C@H](O)[C@@H](CO[P@]3(=O)OCc4cccc(-c5ccccc5)c4O3)O2)CC1/C=C/Br (some centres not stated) |  |  | > 50 | 3.7 |  |  |  | 
8 | COc1ccc2c(c1)CO[P@](=O)(OC[C@@H]1C=C[C@H](n3cc(C)c(=O)[nH]c3=O)O1)O2 |  |  | > 50 | > 50 |  |  | 0.043 | 
9 | Cc1cccc2c1O[P@@](=O)(OC[C@@H]1C=C[C@H](n3cc(C)c(=O)[nH]c3=O)O1)OC2 | > 50 | > 50 | > 50 | > 50 | > 50 |  | 0.08 | 
10 | Cc1ccc2c(c1)COP(=O)(OC[C@@H]1C=C[C@H](n3cc(C)c(=O)[nH]c3=O)O1)O2 (some centres not stated) |  |  | > 50 | 4.6 |  |  |  | 
11 | Cc1cn(C2C=CC(COP3(=O)OCc4cc(CCC(=O)OCc5ccccc5)ccc4O3)O2)c(=O)[nH]c1=O (configuration not stated) |  |  | > 50 | 22 |  |  | 0.08 | 
12 | Cc1cc(C)c2c(c1)COP(=O)(OCC1C=CC(n3cc(C)c(=O)[nH]c3=O)O1)O2 (configuration not stated) |  |  | > 50 | 46 |  |  |  | 
13 | Cc1cccc2c1OP(=O)(OC[C@H]1O[C@@H](N3C=NC4C(=O)N=C(N)N=C43)C[C@@H]1O)OC2 (some centres not stated) |  |  | > 50 | > 50 |  |  |  | 
14 | Cc1cccc2c1OP(=O)(OC[C@H]1O[C@@H](n3cc(C)c(=O)[nH]c3=O)C[C@@H]1O)OC2 (some centres not stated) |  |  | > 50 | 36 |  |  |  | 
15 | Cc1cccc2c1OP(=O)(OC[C@H]1O[C@@H](n3cc(F)c(=O)[nH]c3=O)C[C@@H]1O)OC2 (some centres not stated) |  |  | > 50 | > 50 |  |  |  | 0.04
16 | Cc1cccc2c1OP(=O)(OCC1CCC(n3cc(C)c(=O)[nH]c3=O)O1)OC2 (configuration not stated) |  |  | > 50 | 1 |  |  | 4.3 | 
17 | Cc1cn(C2C=CC(COP3(=O)OCc4cc(C(C)(C)C)cc(C(C)(C)C)c4O3)O2)c(=O)[nH]c1=O (configuration not stated) |  |  | > 50 | > 50 |  |  | 1.1 | 
18 | Cc1cn(C2C=CC(COP3(=O)OCc4cccc(-c5ccccc5)c4O3)O2)c(=O)[nH]c1=O (configuration not stated) |  |  | > 50 | 0.35 |  |  | 0.13 | 
19 | Cc1cn(C2C=CC(COP3(=O)OCc4cccc(CCC(=O)OCc5ccccc5)c4O3)O2)c(=O)[nH]c1=O (configuration not stated) |  |  | > 50 | 2.8 |  |  | 0.15 | 
20 | Cc1cn(C2C=CC(COP3(=O)Oc4ccccc4C(C(Cl)(Cl)Cl)O3)O2)c(=O)[nH]c1=O (configuration not stated) |  |  | > 50 | 27 |  |  | 0.19 | 
21 | CCCCC1OP(=O)(OCC2C=CC(n3cc(C)c(=O)[nH]c3=O)O2)Oc2cccc(Cl)c21 (configuration not stated) |  |  | > 50 | 13 |  |  | 0.19 | 
22 | Cc1cccc2c1OP(=O)(OCC1C=CC(n3cnc4c(N)ncnc43)O1)OC2 (configuration not stated) | > 50 | > 50 | > 50 | 1.2 | 10.5 |  | 0.065 | 
23 | Cc1cn(C2C=CC(COP3(=O)OCc4c(ccc5ccccc45)O3)O2)c(=O)[nH]c1=O (configuration not stated) |  |  | > 50 | 3.9 |  |  | 0.09 | 
24 | Cc1cccc2c1OP(=O)(OCC1C=CC(n3cnc4c(O)nc(N)nc43)C1)OC2 (configuration not stated) |  |  | > 50 | 2.5 |  |  | 0.47 | 
25 | Cc1cn(C2C=CC(COP3(=O)OCc4cc(C(C)(C)C)ccc4O3)O2)c(=O)[nH]c1=O (configuration not stated) |  |  | > 50 | 5.6 |  |  | 0.14 | 
26 | Cc1cn([C@H]2C=C[C@@H](COP3(=O)OCc4cccc(C(C)(C)C)c4O3)O2)c(=O)[nH]c1=O (some centres not stated) |  |  | > 50 | 4.2 |  |  | 0.18 | 

Row | Structure (SMILES) | IC50 (Acetylcholinesterase [1]) [µM] | IC50 (Acetylcholinesterase [2]) [µM] | IC50 (Acetylcholinesterase [3]) [µM] | IC50 (Cholinesterase [4]) [µM] | IC50 (Cholinesterase [5]) [µM] | EC50 (L1210) [µM] | EC50 (CCRF-CEM) [µM] | IC50 (L1210) [µM]
27 | Cc1cn([C@H]2C=C[C@@H](COP3(=O)OCc4ccccc4O3)O2)c(=O)[nH]c1=O (some centres not stated) |  |  | > 50 | 0.77 |  |  |  | 
28 | Cc1cccc2c1OP(=O)(OC[C@@H]1C=C[C@H](n3cc(C)c(=O)[nH]c3=O)O1)OC2 (some centres not stated) |  |  | > 50 | 1.2 |  |  |  | 
29 | Cc1cccc2c1OP(=O)(OCC1CCC(n3cnc4c(N)ncnc43)O1)OC2 (configuration not stated) | > 50 | > 50 | > 50 | 0.91 | 2.35 |  | 0.047 | 
30 | CCC(C)c1ccc2c(c1)COP(=O)(OCC1C=CC(n3cc(C)c(=O)[nH]c3=O)O1)O2 (configuration not stated) |  |  | > 50 | 3.3 |  |  | 1.9 | 
31 | CCOC(=O)CC1OP(=O)(OCC2C=CC(n3cc(C)c(=O)[nH]c3=O)O2)Oc2cccc(Cl)c21 (configuration not stated) |  |  | > 50 | > 50 |  |  | 0.14 | 
32 | Cc1cn(C2C=CC(COP3(=O)Oc4ccccc4C(CCl)O3)O2)c(=O)[nH]c1=O (configuration not stated) |  |  | > 50 | 3.9 |  |  | 0.19 | 
33 | Cc1cn(C2C=CC(COP3(=O)Oc4cccc(Cl)c4C(C)O3)O2)c(=O)[nH]c1=O (configuration not stated) |  |  | > 50 | 1.8 |  |  | 0.19 | 
34 | Cc1cccc2c1OP(=O)(OCC1OC(n3cc(C)c(=O)[nH]c3=O)CC1=O)OC2 (configuration not stated) |  |  | > 50 | > 50 |  |  |  | 
35 | Cc1cn(C2C=CC(COP3(=O)OCc4c(Cl)cccc4O3)O2)c(=O)[nH]c1=O (configuration not stated) |  |  | > 50 | 0.57 |  |  | 0.09 | 
36 | COC(=O)CCc1ccc2c(c1)COP(=O)(OCC1C=CC(n3cc(C)c(=O)[nH]c3=O)O1)O2 (configuration not stated) |  |  | > 50 | 8.8 |  |  | 0.24 | 
37 | Cc1cn(C2C=CC(COP3(=O)OCc4ccc5ccccc5c4O3)O2)c(=O)[nH]c1=O (configuration not stated) |  |  | > 50 | 0.25 |  |  | 0.14 | 
38 | COC(=O)CCc1cccc2c1OP(=O)(OCC1C=CC(n3cc(C)c(=O)[nH]c3=O)O1)OC2 (configuration not stated) |  |  | > 50 | 2.7 |  |  | 0.16 | 
39 | Cc1cn(C2C=CC(COP3(=O)OCc4cc5ccccc5cc4O3)O2)c(=O)[nH]c1=O (configuration not stated) |  |  | > 50 | 0.41 |  |  | 0.41 | 
40 | Cc1cccc2c1OP(=O)(OCC1CC(O)C(n3cnc4c(N)ncnc43)O1)OC2 (configuration not stated) |  |  | > 50 | 28 |  |  |  | 
41 | Cc1cn(C2C=CC(COP3(=O)OCc4cc(CCC(=O)OC(C)(C)C)ccc4O3)O2)c(=O)[nH]c1=O (configuration not stated) |  |  | > 50 | 4.4 |  |  | 0.18 | 
42 | CCC(C)c1cccc2c1OP(=O)(OCC1C=CC(n3cc(C)c(=O)[nH]c3=O)O1)OC2 (configuration not stated) |  |  | > 50 | 2 |  |  | 0.08 | 
43 | Cc1cn(C2C=CC(COP3(=O)OCc4cc(CCC(=O)O)ccc4O3)O2)c(=O)[nH]c1=O (configuration not stated) |  |  | > 50 | > 50 |  |  | 0.14 | 
44 | Cc1cccc2c1OP(=O)(OCC1OC(n3cc(C)c(=O)[nH]c3=O)CC1N=[N+]=[N-])OC2 (configuration not stated) | > 50 | > 50 | > 50 | 40 | > 50 |  | 0.006 | 
45 | Cc1cn(C2C=CC(COP3(=O)OCc4cccc(CCC(=O)O)c4O3)O2)c(=O)[nH]c1=O (configuration not stated) |  |  | > 50 | > 50 |  |  | 0.19 | 
46 | Cc1cn(C2C=CC(COP3(=O)OCc4cc(-c5ccccc5)ccc4O3)O2)c(=O)[nH]c1=O (configuration not stated) |  |  | > 50 | 4.4 |  |  | 0.4 | 
47 | Cc1cn(C2C=CC(COP3(=O)Oc4ccccc4C(C(Cl)Cl)O3)O2)c(=O)[nH]c1=O (configuration not stated) |  |  | > 50 | 26 |  |  | 0.16 | 
48 | Cc1cn(C2C=C[C@@H](CO[P@]3(=O)OCc4cccc(C(C)(C)C)c4O3)O2)c(=O)[nH]c1=O (single isomer, unassigned) |  |  | > 50 | 2.6 |  |  | 0.6 | 
49 | Cc1cccc2c1O[P@](=O)(OC[C@@H]1C=CC(n3cc(C)c(=O)[nH]c3=O)O1)OC2 (single isomer, unassigned) | > 50 | > 50 | > 50 | 0.24 | ≥ 5 |  | 0.42 | 
50 | COc1ccc2c(c1)CO[P@@](=O)(OC[C@@H]1C=CC(n3cc(C)c(=O)[nH]c3=O)O1)O2 (single isomer, unassigned) |  |  | > 50 | 1.8 |  |  | 0.5 | 
51 | Cc1cccc2c1OP(=O)(OC[C@H]1C=CC(n3cnc4c(NC5CC5)nc(N)nc43)C1)OC2 (single isomer, unassigned) |  |  | > 50 | 1.3 |  |  | 0.7 | 

Source: ChEMBL document CHEMBL1148460, “Interaction of cycloSal-pronucleotides with cholinesterases from different origins. A structure-activity relationship” (J Med Chem, 2004)
